LMPTP block – LMPTP (human) inhibition; 360,000 compounds, 0.22% hits; recombinant LMPTP-A, OMFP fluorogenic substrate, fluorescence intensity; inhibition, % at 20 µM;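 active means compounds that cut the enzyme signal by at least half of the control window in the single-dose screen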
Target sequence (P24666 whole entry, looked up): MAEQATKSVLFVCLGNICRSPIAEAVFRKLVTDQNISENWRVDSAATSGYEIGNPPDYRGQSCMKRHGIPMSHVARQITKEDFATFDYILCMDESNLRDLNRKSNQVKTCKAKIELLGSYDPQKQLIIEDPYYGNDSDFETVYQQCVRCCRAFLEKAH
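Test system: LMPTP-A, protein tyrosine phosphatase of low molecular weight; Input: 0.625 nM enzyme; Incubation: 50 min dark incubation at room temperature; Signal: endpoint fluorescence intensity from OMFP dephosphorylation; Read-out basis: % inhibition versus control wells.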
Scp-1 inhibitor – blocks human Scp-1 phosphatase activity. Q9GZU7. Recombinant Scp1, phosphopeptide, malachite green phosphate absorbance. inhibition, % at 20 µM. 340,000 compounds, 0.88% hits. AID 493091;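 active means inhibition above about 50% at 20 µM, limit read from the data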
Target sequence (Q9GZU7 76-261 limits assumed): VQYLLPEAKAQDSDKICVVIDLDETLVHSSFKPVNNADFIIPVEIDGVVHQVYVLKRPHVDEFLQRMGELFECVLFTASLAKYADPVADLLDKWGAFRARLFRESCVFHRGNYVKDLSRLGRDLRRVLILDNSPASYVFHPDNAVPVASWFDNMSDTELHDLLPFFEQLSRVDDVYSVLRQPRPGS
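Test system: SCP-1 phosphatase catalytic domain, residues 76-261; measured by: colorimetric phosphate reagent with accelerator and stabiliser, absorbance at 630 nm; timing: enzyme reaction 45 min at room temperature, colour 5 min, stabilisation 30 min; also added: Phosphorylated 17-residue peptide substrate; compound dosing: one concentration, 20 µM, with 1.0% DMSO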
STEP block – STEP (human) phosphatase inhibition. recombinant STEP, OMFP fluorogenic substrate, fluorescence. 360,000 compounds, 0.25% hits. inhibition, % at 20 µM. P54829;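 active means inhibition at 20 µM, scaled per plate between control wells, above about 37%, limit read from the data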
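Test system: STEP tyrosine phosphatase / Reagent: OMFP at 25 µM / Doses: 20 µM, 1% DMSO / Read-out: percent inhibition scaled to no-enzyme and uninhibited-enzyme controls, plate-pattern corrected / Detection: FITC-channel fluorescence of OMFP product / Medium: Bis-Tris buffer pH 6.0, 2.5 mM DTT, 0.005% Tween 20 / Schedule: 20 min at room temperature, dark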
DNMT1 block – inhibitors of human DNMT1. inhibition (reported as % activation of signal), % at 10 µM. P26358. DNMT1 molecular beacon, Hinp1I cleavage, fluorescence. 360,000 compounds, 0.83% hits; in the data active means inhibition above about 50%
Rpn11 inh – Rpn11 (human) deubiquitinase inhibition. AID 588493. human 26S proteasome, Ub4-pepOG fluorescence polarization; 20S core pre-blocked with epoxomicin. inhibition, % at 20 µM. 360,000 compounds, 0.59% hits. O00487;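 active means inhibition at 20 µM, scaled to each plate's controls, above about 33%, limit read from the data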
Target sequence (O00487 whole entry, looked up): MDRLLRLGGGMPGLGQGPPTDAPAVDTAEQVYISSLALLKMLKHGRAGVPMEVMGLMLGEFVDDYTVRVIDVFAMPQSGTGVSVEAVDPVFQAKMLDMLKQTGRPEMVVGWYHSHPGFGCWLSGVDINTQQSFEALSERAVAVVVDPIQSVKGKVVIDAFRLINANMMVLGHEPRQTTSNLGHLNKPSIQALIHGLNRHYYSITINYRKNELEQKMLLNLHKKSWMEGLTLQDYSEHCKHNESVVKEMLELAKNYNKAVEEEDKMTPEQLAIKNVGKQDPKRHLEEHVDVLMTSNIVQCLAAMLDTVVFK
Scp1 confirm – confirmation of human Scp-1 phosphatase inhibitors; inhibition, % at 20 µM; recombinant SCP-1 catalytic domain, phosphate release, malachite green absorbance; shares compounds with Scp-1 inhibitor; AID 540281; 2,500 compounds, 61% hits
MG interference – colorimetric interference in Scp-1 counter-screen. apparent inhibition (interference), % at 20 µM. 2,500 tested, under 10 active. Colorimetric interference counterscreen, malachite green absorbance 630 nm. shares compounds with Scp-1 inhibitor;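 further: compounds added after enzyme reaction finished so only phosphate colour detection is probed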
Scp-1 Tm shift – Scp-1 (human) binding by thermal shift | shares compounds with Scp-1 inhibitor | Recombinant SCP1, Sypro Orange thermal shift Tm | thermal shift relative to vanadate control, % at 40 µM | 1,500 compounds, 25% hits;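 active means substances whose mean melting-temperature shift, as a percentage of the reference inhibitor's shift, reaches about 5.3%, limit read from the data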
Hits are given with their value; . = inactive; / = not tested or not shown. Sampled rows, rich in hits. Any-hit rate of the full collection: about 2%.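 How the source made its calls, unless noted: active means inhibition of at least 30% at 20 µM; inactive means the rest.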

SMILES	LMPTP block	Scp-1 inhibitor	STEP block	DNMT1 block	Rpn11 inh	Scp1 confirm	MG interference	Scp-1 Tm shift
COc1ccccc1C(C)NC(=O)c1cc(=O)[nH]c2ccccc12 (stereo unspecified)	.	74	.	.	.	.	.	/
COc1cc2c(O)cc(C(=O)O)c(-c3cc(OC)c(OC)c(OC)c3)c2cc1OC	.	.	.	.	.	/	/	/
O=C(CN1C(=O)c2ccccc2C1=O)NN1C(=O)c2ccccc2C1=O	.	56	.	.	.	.	.	/
COCCN(C(=O)C1CCN(C(=O)c2ccccc2C)CC1)c1c(N)n(CC(C)C)c(=O)[nH]c1=O	.	63.3	.	.	.	76.7	.	.
CCc1ccc(N2C(=O)Cc3c2nc(N)c(C#N)c3N)cc1	.	.	.	.	.	/	/	/
CC[n+]1c(/C=C/Nc2ccccc2)oc2ccccc21	.	99	.	.	.	.	.	/
CCCCNC(=O)COC(=O)c1c2c(nc3ccccc13)CCC2	.	62	.	.	.	46	.	8.4
Cc1ccc(NC(=O)CSc2n[nH]c(-c3ccco3)n2)c(C)c1	.	.	.	.	.	/	/	/
CCOC(=O)N1CCN(C(=O)c2ccc3c(c2)N(Cc2ccccc2)CCS3)CC1	.	.	.	.	.	/	/	/
CC(NCc1ccc(S(N)(=O)=O)cc1)C(=O)N1c2ccccc2CC1C (stereo unspecified)	.	.	.	.	.	/	/	/
CCOc1ccc(S(=O)(=O)N2CCCCC2)cc1NC(=O)CN1C(=O)NC(C)(C2CC2)C1=O (stereo unspecified)	.	.	.	.	.	/	/	/
CCOc1ccccc1Nc1nnc(SCC(=O)N(C)C2CCS(=O)(=O)C2)s1 (stereo unspecified)	.	.	.	.	.	/	/	/
O=C(Nc1cccc(Cl)c1)c1cccc(N2C(=O)C3CC=CCC3C2=O)c1 (stereo unspecified)	.	52	.	.	.	.	.	/
CCOC(=O)N(O)c1ccc(C=Cc2ccccc2)cc1	.	59	.	.	.	50	.	.
O=C(NN=C1CCCC1)c1cc(O)cc(O)c1	.	52	.	.	.	53	.	.
COC(=O)/C=C1\OC(C2CC2)c2ccccc21 (stereo unspecified)	.	/	/	/	/	/	/	/
Cc1cccc(OCCCC(=O)O)c1C	.	.	.	.	.	/	/	/
CN(C)C(=O)CSc1ccc(S(=O)(=O)N2CCOCC2)cn1	.	.	.	.	.	/	/	/
O=C(Nc1ccc(OC(F)(F)F)cc1)c1cc(S(=O)(=O)N2CCCCC2)ccc1N1CCOCC1	.	/	.	.	.	/	/	/
Nc1cc2c(cc1[N+](=O)[O-])OCO2	.	58	.	.	.	58	.	.
CC(=O)Nc1ccc(S(=O)(=O)N(C)CC(=O)OCC(=O)N2CCN(C(=O)c3ccco3)CC2)cc1	.	74	.	.	.	71	.	.
O=C(O)CC(NC(=O)OCc1ccccc1)c1ccccc1 (stereo unspecified)	.	73.1	.	.	.	.	.	/
O=C(CCC(=O)Nc1ccc(Br)cc1)N/N=C/c1cc([N+](=O)[O-])ccc1O	.	74	.	.	.	.	.	/
COC(CNC(=O)CCc1c(C)nc2c(-c3ccccc3)c(C)nn2c1C)OC	.	.	.	.	.	/	/	/
Cc1cc(CSc2ccccc2)ccc1NC(=O)c1cccc([N+](=O)[O-])c1	.	53.6	.	.	.	.	.	/
SMILES	LMPTP block	Scp-1 inhibitor	STEP block	DNMT1 block	Rpn11 inh	Scp1 confirm	MG interference	Scp-1 Tm shift
CC(=O)Nc1cccc(NC(=O)C2CCCO2)c1 (stereo unspecified)	.	/	.	.	.	/	/	/
CC1CCc2nc3ccccc3c(C(=O)OCC(=O)N3CCc4ccccc43)c2C1 (stereo unspecified)	.	50	.	.	.	.	.	/
CCCCN1C(=O)C(CC(=O)NCc2cccc3ccccc23)CC(C(=O)N2CCOCC2)=C1C (stereo unspecified)	.	/	.	.	.	/	/	/
C[N+](C)(C)CCNC(=O)c1ccccc1	.	/	/	/	/	/	/	/
CCCN(C)C1CN(Cc2cn(Cc3cccc(Cl)c3)nn2)S(=O)(=O)C1 (stereo unspecified)	.	/	/	/	/	/	/	/
Cc1ccc(C(O)c2ncc(-c3ccc4ccccc4c3)[nH]2)cc1F (stereo unspecified)	.	/	.	.	.	/	/	/
COC(=O)c1cc(=O)nc2sc3ccccc3n12	.	.	.	.	.	/	/	/
CC(=O)c1ccc(S(=O)(=O)N2Cc3ccccc3CC2C(=O)O)cc1 (stereo unspecified)	.	82	.	.	.	64	.	.
CC1(C)CC(N2CCOCC2)=CC(=[N+]2CCOCC2)C1	.	.	.	.	.	/	/	/
O=C(NCc1ccccc1F)C1CCCN(S(=O)(=O)c2ccc(-n3cnnn3)cc2)C1 (stereo unspecified)	.	.	.	.	.	/	/	/
COc1cccc(/C=C2/NC(=O)N(CC(=O)Nc3ccc(C)cc3)C2=O)c1OCc1cccc(C(=O)O)c1	.	79	.	.	.	72	.	.
Cc1cccc(C)c1NC(=S)NCCCN1CCCC1=O	.	.	.	.	.	.	.	/
CCCC(=O)N1CCC1(C)C(=O)Nc1ccc(-n2cccc2)cc1 (stereo unspecified)	.	/	.	.	.	/	/	/
CCn1c(CNC(=O)COc2ccc(C(C)C)cc2)nnc1SCC(=O)Nc1cc(F)ccc1C	.	85	.	.	.	46	.	.
Cc1ccc(S(=O)(=O)N2CCC(=O)c3ccccc32)cc1	.	/	.	.	.	/	/	/
O=C(Nc1cccc(NC(=O)C2CCCO2)c1)C1CCCO1 (stereo unspecified)	.	56	.	.	.	.	.	/
O=C(CSc1nc2sccc2c(=O)[nH]1)N1CCN(c2ccccc2)CC1	.	109	.	.	.	59	.	.
CC1C[N+](=C2C=C(N3CCOCC3)CC(C)(C)C2)CC(C)O1 (stereo unspecified)	.	103	.	.	.	91	.	.
c1ccc2c(c1)nc(N1CCCCCC1)c1ccccc12	.	111.9	.	.	.	96.9	.	.
C[C@H](CO)N1C[C@H](C)[C@@H](CN(C)S(=O)(=O)c2ccccc2F)Oc2ncc(C#Cc3cccnc3)cc2C1=O	.	/	.	.	.	/	/	/
O=C(CNC(=O)c1cccc(OC(F)F)c1)OCC(=O)c1ccccc1	.	.	.	.	.	/	/	/
COc1cc(/C=N/N=C2/NC(=O)C(CC(=O)O)S2)ccc1OCc1ccc(Cl)cc1 (stereo unspecified)	.	59	.	.	.	70	.	.
CCOC(=O)c1ccc(Cl)c(NC(=O)c2ccc(-c3ccccc3)cc2)c1	.	.	.	.	.	/	/	/

Screens as filed in PubChem.
